# Measured values: the RNAGym collection of RNA variant scans (doi:10.1126/science.aae0568)
# Variants at the floor of the assay were thinned out.
# B1: tRNA (parent)
# chain: GUUCCGUUGGCGUAAUGGUAACGCGUCUCCCUCCUAAGGAGAAGACUGCGGGUUCGAGUCCCGUACGGAACG
# Variants of: B1
# Assay: yeast fitness relative to wild type (ratio to wild type); higher = fitter; tRNA-Arg(CCU), competitive growth, 37 C, YPD
# Summary of the method: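 Changes in genotype frequencies gave Darwinian fitness relative to wild type. Frequencies were read by 100-nucleotide paired-end sequencing of gene amplicons before and after pooled Saccharomyces cerevisiae strains, carrying tRNA-Arg(CCU) gene variants at the native locus, were competed in YPD at 37°C for 24 hours in six replicates. A genotype was kept only with ≥ 100 starting reads, and estimates < 0.5 were set to 0.5.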
row,Variant,yeast fitness
1,U13G G48A A65U,0.654
2,A14C A15U C30U C34G C61A U64A A69U,≤ 0.5
3,A14C C30U G41C,0.589
4,A14C A20C C30A C34G C66A,≤ 0.5
5,A14C A15U U47G,≤ 0.5
6,U13G C22U G44A,0.641
7,A14C C22G G52C A65U,≤ 0.5
8,U13G C24U U28A A42G,≤ 0.5
9,U13G A14U U16A G17U G67C,≤ 0.5
10,U13G G38C,0.757
11,U13G C62G,0.726
12,U13G C62U,0.92
13,A14C C49G U54C G63A,≤ 0.5
14,U13G A69C,0.951
15,U13C U64C,1.04
16,A14C A20U C31U G38C,≤ 0.5
17,A14C A15C,0.518
18,A14C A40C,0.6
19,U13G C33G A40G C60A,≤ 0.5
20,A14C C31U A70G,0.612
21,A14C A45U C62A,≤ 0.5
22,U13C U28C U47C C55A,0.545
23,U13G C22U C31A C62U A65C,≤ 0.5
24,U13G C30A A65U A69C,≤ 0.5

row,Variant,yeast fitness
1,U13C U19A G51C C55U U64G,0.633
2,A14C C60U C62U U64A,≤ 0.5
3,U13C U32G G39C G52C,≤ 0.5
4,A14C A21G C29A C34U A69U,0.638
5,U13C U16G A70U,0.595
6,A14C C27G A40U A70U,≤ 0.5
7,A14C C61U A70C,≤ 0.5
8,U13G G58C C62U A70U,≤ 0.5
9,A14C A15G G17C A45C,≤ 0.5
10,A14C C22U G41A C61U C66U,≤ 0.5
11,U13C U19A A21U C24A U54C U59C A69G,≤ 0.5
12,A14C C22U U64C A70G,≤ 0.5
13,A14C A21C G39A C49G,≤ 0.5
14,A14C C31G A37U G39C A42C,≤ 0.5
15,A14C C55A G58A,0.55
16,A14C A15U G18C,0.67
17,A14C A57U,0.52
18,A14C A57G,0.748
19,U13G U16C G39C A65G,≤ 0.5
20,A14C C24U A40U G44A A70G,≤ 0.5
21,U13G U28A C30A A69U,0.554
22,A14C A15C A21U A57G A65G,≤ 0.5
23,U13C U59G G68C,≤ 0.5
24,U13G A70G,0.831

row,Variant,yeast fitness
1,U13G A70U,1.11
2,U13G A70C,0.843
3,U13C U26C,0.809
4,A14C C24G A45C U59C C61U,≤ 0.5
5,A14C C29U G52A C55G,≤ 0.5
6,U13G G48A C62G A69U,0.599
7,A14C C27A U54A A69G,0.647
8,U13C U16G A65G,0.572
9,A14C C49G A69C,≤ 0.5
10,U13C G68A,0.785
11,U13G G44C,0.774
12,A14C A36G,0.644
13,A14C A36C,0.564
14,A14C A36U,0.591
15,A14C A65G,0.776
16,A14C C24A G52A U53A,≤ 0.5
17,A14C A21G G25A C33U C61A A69U,≤ 0.5
18,A14C A15C C27U C29A C34G G50C,0.597
19,U13G A14C G39C G41A C60G C61U C62G A65U,≤ 0.5
20,A14C A15U C27U U32C U35G,0.584
21,A14C A45U G48A,≤ 0.5
22,U13G A20G U28A A70U,0.873
23,U13G C49U U59C,≤ 0.5
24,A14C C27G C33A A45U G63C A69G,≤ 0.5

row,Variant,yeast fitness
1,A14C C33G G44C U54G G58C,≤ 0.5
2,A14C C27U C46U G52C,≤ 0.5
3,A14C A21U C22U A37G G44A A45C C46A C55U U59G,0.608
4,A14C A20G C22U C30U,≤ 0.5
5,A14C C30G A37G A45G G50A U59C G67C,≤ 0.5
6,A14C A57C G68C,≤ 0.5
7,U13G A20G C22G,0.581
8,A14C A15G C46G A69G,≤ 0.5
9,U13G G39C C46U,0.535
10,U13G U32A C60A G63A,≤ 0.5
11,U13G U28A U53C C55G C66A,≤ 0.5
12,A14C C27U C31U C33A C55U,≤ 0.5
13,A14C A20C C33G A65C C66U,0.758
14,A14C A21C C24U A36U A43U A65C C66U,≤ 0.5
15,A14C A15U U64G C66A,≤ 0.5
16,A14C C22G U26G,≤ 0.5
17,U13G C31A C66U,0.814
18,A14C A15U C33A A37G,0.596
19,U13G C31U U35A G51A A69U A70G,≤ 0.5
20,A14C C22U C24U A37G,≤ 0.5
21,A14C C30U G68C,≤ 0.5
22,A14C C46U G50C C61A A70C,≤ 0.5
23,A14C A43G U64A,≤ 0.5
24,U13C U16A G17C C34U,≤ 0.5

row,Variant,yeast fitness
1,A14C A57U C62U G67A,0.508
2,A14C C34A G38C,≤ 0.5
3,A14C C22U C34U,0.79
4,U13G G25A A69U,0.798
5,A14C A20U C60G,0.571
6,A14C C31U G50A C55G C62A,≤ 0.5
7,U13G C49A G52C,≤ 0.5
8,U13G U35G A40G C66U,0.526
9,U13G U35C G38A A42U G58C A65U,≤ 0.5
10,A14C C31U A36U A69C,0.624
11,U13G G58A,1.08
12,U13G G58C,0.969
13,A14C C29A G48A G50A,≤ 0.5
14,A14C A15C C27U C29A C34G G39A G50C,≤ 0.5
15,A14C A20U C31U,≤ 0.5
16,A14C A20U C31A,≤ 0.5
17,U13G C33G,0.51
18,U13G C33U,0.671
19,A14C A45G G68C,≤ 0.5
20,U13G A21C C46U G50A U64A A69U,≤ 0.5
21,A14C C24G U26A A36G A40U A43U,≤ 0.5
22,A14C A20U G25C A43C,≤ 0.5
23,A14C C34U A37G A69C,≤ 0.5
24,A14C A21G C29A C34U,0.612

row,Variant,yeast fitness
1,A14C A20C U32C,≤ 0.5
2,A14C C22A U59G C62G,≤ 0.5
3,U13G C24U C34A C49U G63A,0.554
4,U13G C31A A57U,≤ 0.5
5,A14C C24G,0.579
6,A14C A15G G25C U32A A43C G63A A69C,≤ 0.5
7,U13G U16C C55A,≤ 0.5
8,A14C C61U A65C,≤ 0.5
9,U13G C29U C31U U35A A57C,≤ 0.5
10,A14C A40G A57G,0.539
11,A14C C27G C46G A57C A70C,≤ 0.5
12,U13G C49U,0.693
13,A14C A15G A42G A70U,0.569
14,A14C C31G C62A G67U,≤ 0.5
15,U13G C29U C33U G67A,≤ 0.5
16,U13C G63A,0.937
17,U13G C22U A70U,0.751
18,U13G C22U A70C,0.748
19,A14C A20U C33U,≤ 0.5
20,A14C A42G G48A,≤ 0.5
21,U13G C24A A45G C55G,0.622
22,A14C C27G U28G,≤ 0.5
23,A14C C27G A70U,0.54
24,U13G G18A G39C A69U,≤ 0.5

row,Variant,yeast fitness
1,A14C A20U A69C,≤ 0.5
2,A14C A20U A69U,0.532
3,A14C C27A A37G G51C,0.615
4,A14C A36G A42C,0.533
5,A14C A20G C30U,≤ 0.5
6,A14C A20C C33G A65G,≤ 0.5
7,A14C C46U U53A,≤ 0.5
8,U13G C27A G52C C55A C62G,0.601
9,U13G G68C,0.584
10,A14C A20C A42G G44A,0.633
11,U13G A45U A70C,0.649
12,U13G A21U,1.09
13,U13C U47C C62G,≤ 0.5
14,A14C C60A A70U,≤ 0.5
15,A14C C29G C30A C62A A69C,≤ 0.5
16,A14C C22A G67C,≤ 0.5
17,A14C C46A U47G,≤ 0.5
18,A14C A37U,0.655
19,A14C A37C,0.53
20,A14C C31U A40U A57G,0.53
21,A14C C46G,0.953
22,U13G C22G C30U A36G A40U U54G,≤ 0.5
23,U13G U35C G38A A42U G58C,≤ 0.5
